pIC50: −log10 of the molar value. Values after ≈ are worked out from the molar mass of the structure shown.
Assays:
[1] = tested on: Mycobacterium tuberculosis; assay: Antitubercular activity against Mycobacterium tuberculosis measured after 48 hrs by luminescence based serial dilution method; format: functional
[2] = molecular target: T1, Enoyl-[acyl-carrier-protein] reductase [NADH] (Mycobacterium tuberculosis, UniProt P9WGR1); assay: Inhibition of recombinant Mycobacterium tuberculosis InhA expressed in Escherichia coli […] pLysS using trans-2-decenoyl-N-acetylcysteamine as substrate by spectrophotometric method
T1 sequence (P9WGR1 whole entry): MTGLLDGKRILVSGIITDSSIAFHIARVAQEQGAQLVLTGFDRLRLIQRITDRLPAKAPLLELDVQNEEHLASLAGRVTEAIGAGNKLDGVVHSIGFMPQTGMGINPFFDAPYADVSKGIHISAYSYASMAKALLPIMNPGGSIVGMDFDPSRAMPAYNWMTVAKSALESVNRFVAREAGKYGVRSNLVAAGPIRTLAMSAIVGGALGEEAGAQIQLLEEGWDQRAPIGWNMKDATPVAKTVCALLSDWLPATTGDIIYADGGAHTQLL

[3] = Cytotoxicity against HEK293 cells after 48 hrs by MTT assay; format: cell-based; settings: human, read-out: MIC
Staphylococcus aureus [4] = assay: Antimicrobial activity against methicillin-sensitive Staphylococcus aureus ATCC 25923 measured after 48 hrs; format: functional; settings: ATCC 25923, 48 h
In short: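 Brucella broth with 10% heat-inactivated horse serum. Inoculum of 1×10^5 bacteria per well, exposed to a range of compound concentrations for 48 h at 37 °C. Read as absorbance at 590 nm, with compound-free wells as control and medium-only wells as blank. Percent growth inhibition was calculated, and the concentration giving 80% inhibition was taken as the MIC.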

Pseudomonas aeruginosa = assay: Antimicrobial activity against Pseudomonas aeruginosa […] measured after 48 hrs by p-iodonitrotetrazolium violet dye based serial dilution test; format: functional
Staphylococcus aureus [5] = assay: Antimicrobial activity against […] Staphylococcus aureus ATCC 29213 measured after 48 hrs; format: functional; settings: ATCC 29213, 48 h
In short: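 Brucella broth with 10% heat-inactivated horse serum. Inoculum of 1×10^5 bacteria per well, exposed to a range of compound concentrations at 37 °C for 48 h. Absorbance read at 590 nm. Drug-free wells served as growth control and medium-only wells as blank. MIC is the concentration giving 80% growth inhibition.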

DNA gyrase = DNA gyrase (Escherichia coli, UniProt P0AES4+P0AES6); assay: Inhibition of Escherichia coli DNA gyrase assessed as reduction in enzyme-mediated supercoiling of relaxed pBR322 DNA measured after 60 mins by electrophoresis method; format: protein-complex assay
[6] = molecular target: T2, 3-oxoacyl-[acyl-carrier-protein] synthase 3 (Escherichia coli, UniProt C3TDZ2); assay: Inhibition of Escherichia coli KAS3 expressed in Escherichia coli BL21(DE3)
T2 sequence (C3TDZ2 whole entry): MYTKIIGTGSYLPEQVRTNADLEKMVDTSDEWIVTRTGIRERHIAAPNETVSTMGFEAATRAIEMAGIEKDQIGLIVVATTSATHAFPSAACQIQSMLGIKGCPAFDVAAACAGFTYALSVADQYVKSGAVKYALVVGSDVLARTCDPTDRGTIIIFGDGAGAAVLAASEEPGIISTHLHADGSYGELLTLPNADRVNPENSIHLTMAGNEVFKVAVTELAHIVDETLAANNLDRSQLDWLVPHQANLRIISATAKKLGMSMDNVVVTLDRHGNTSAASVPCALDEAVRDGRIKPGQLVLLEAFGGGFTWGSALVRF

| SMILES | MIC [1] | pIC50 [2] | MCC at 48 h [3] | MIC (Staphylococcus aureus [4]) | MIC (Pseudomonas aeruginosa) | MIC (Staphylococcus aureus [5]) | pIC50 (DNA gyrase) | pIC50 [6] |
| --- | --- | --- | --- | --- | --- | --- | --- | --- |
| COc1ccc(C(=O)CN2C(=O)/C(=C\c3ccccc3OC)SC2=S)cc1 | 9.27 µM (≈ 3.7 µg/mL) | 4.77 | – | – | – | – | – | – |
| COc1ccccc1/C=C1/SC(=S)N(CC(=O)c2ccccc2)C1=O | 30.4 µM (≈ 11.2 µg/mL) | 4.55 | – | – | – | – | – | – |
| CC(=O)Nc1ccc(/C=C2/SC(=S)N(CC(=O)c3ccccc3)C2=O)cc1 | 3.18 µM (≈ 1.26 µg/mL) | 4.94 | – | – | – | – | – | – |
| O=C(CN1C(=O)/C(=C\c2ccc(F)cc2)SC1=S)c1ccccc1 | 57.4 µM (≈ 20.5 µg/mL) | 4.26 | – | – | – | – | – | – |
| O=C(CN1C(=O)/C(=C\c2ccc(Cl)cc2)SC1=S)c1ccccc1 | 48.2 µM (≈ 18 µg/mL) | 4.30 | – | – | – | – | – | – |
| O=C(CN1C(=O)/C(=C\c2ccccc2)SC1=S)c1ccccc1 | 32.3 µM (≈ 11 µg/mL) | 4.40 | – | – | – | – | – | – |
| O=C(CN1C(=O)/C(=C\c2ccc([N+](=O)[O-])cc2)SC1=S)c1ccccc1 | 36.5 µM (≈ 14 µg/mL) | 4.36 | – | – | – | – | – | – |
| COc1ccc(/C=C2/SC(=S)N(CC(=O)c3ccccc3)C2=O)cc1 | 2.95 µM (≈ 1.09 µg/mL) | 5.08 | 167 µM | 4.28 µM (≈ 1.58 µg/mL) | 4.83 µM (≈ 1.78 µg/mL) | 4.15 µM (≈ 1.53 µg/mL) | – | – |
| O=C(CN1C(=O)/C(=C\c2ccc(Br)cc2)SC1=S)c1ccccc1 | 21.1 µM (≈ 8.83 µg/mL) | 4.62 | – | – | – | – | – | – |
| COc1cc(/C=C2/SC(=S)N(CC(=O)c3ccccc3)C2=O)cc(OC)c1OC | 0.38 µM (≈ 0.163 µg/mL) | 5.51 | > 200 µM | 4.61 µM (≈ 1.98 µg/mL) | 5.41 µM (≈ 2.32 µg/mL) | 7.2 µM (≈ 3.09 µg/mL) | < 3.00 | 3.11 |
| COc1ccc(C(=O)CN2C(=O)/C(=C\c3ccccc3Cl)SC2=S)cc1 | 7.83 µM (≈ 3.16 µg/mL) | 4.82 | – | – | – | – | – | – |
| COc1ccc(C(=O)CN2C(=O)/C(=C\c3ccc(Br)cc3)SC2=S)cc1 | 4.04 µM (≈ 1.81 µg/mL) | 4.92 | – | – | – | – | – | – |
| O=C(CN1C(=O)/C(=C\c2ccc(O)cc2)SC1=S)c1ccccc1 | 33.1 µM (≈ 11.8 µg/mL) | 4.45 | – | – | – | – | – | – |
| O=C(CN1C(=O)/C(=C\c2ccccc2Cl)SC1=S)c1ccccc1 | 25.5 µM (≈ 9.53 µg/mL) | 4.59 | – | – | – | – | – | – |
| O=C(CN1C(=O)/C(=C\c2cccc(Cl)c2)SC1=S)c1ccccc1 | 40.9 µM (≈ 15.3 µg/mL) | 4.33 | – | – | – | – | – | – |
| CN(C)c1ccc(/C=C2/SC(=S)N(CC(=O)c3ccccc3)C2=O)cc1 | 12.6 µM (≈ 4.82 µg/mL) | 4.76 | – | – | – | – | – | – |
| COc1ccc(C(=O)CN2C(=O)/C(=C\c3ccc(F)cc3)SC2=S)cc1 | 17.8 µM (≈ 6.9 µg/mL) | 4.70 | – | – | – | – | – | – |
| COc1cccc(/C=C2/SC(=S)N(CC(=O)c3ccccc3)C2=O)c1 | 20.5 µM (≈ 7.57 µg/mL) | 4.65 | – | – | – | – | – | – |
| Cc1ccc(/C=C2/SC(=S)N(CC(=O)c3ccccc3)C2=O)cc1 | 15.1 µM (≈ 5.34 µg/mL) | 4.76 | – | – | – | – | – | – |
| COc1ccc(C(=O)CN2C(=O)/C(=C\c3cccc(Cl)c3)SC2=S)cc1 | 2.02 µM (≈ 0.816 µg/mL) | 5.11 | > 200 µM | 2.16 µM (≈ 0.872 µg/mL) | 5.05 µM (≈ 2.04 µg/mL) | 3.88 µM (≈ 1.57 µg/mL) | – | – |
| COc1ccc(C(=O)CN2C(=O)/C(=C\c3cc(OC)c(OC)c(OC)c3)SC2=S)cc1 | 0.29 µM (≈ 0.133 µg/mL) | 5.59 | > 200 µM | 1.24 µM (≈ 0.57 µg/mL) | 0.95 µM (≈ 0.437 µg/mL) | 1.54 µM (≈ 0.708 µg/mL) | < 3.00 | 3.05 |
| COc1ccc(C(=O)CN2C(=O)/C(=C\c3ccc(C)cc3)SC2=S)cc1 | 0.49 µM (≈ 0.188 µg/mL) | 5.30 | 195 µM | 6.15 µM (≈ 2.36 µg/mL) | 8.12 µM (≈ 3.11 µg/mL) | 10.2 µM (≈ 3.91 µg/mL) | – | – |
| COc1ccc(C(=O)CN2C(=O)/C(=C\c3ccc(Cl)cc3)SC2=S)cc1 | 8.62 µM (≈ 3.48 µg/mL) | 4.78 | – | – | – | – | – | – |
| CC(/C=C1\SC(=S)N(CC(=O)O)C1=O)=C\c1ccccc1 | > 200 µM | < 3.70 | – | – | – | – | – | – |
| NNC(=O)c1ccncc1 [ISONIAZID] | 0.58 µM (≈ 0.0795 µg/mL) | 5.08 | 120 µM | 1.26 µM (≈ 0.173 µg/mL) | 2.85 µM (≈ 0.391 µg/mL) | 1.42 µM (≈ 0.195 µg/mL) | < 3.00 | < 3.00 |
| Oc1cc(Cl)ccc1Oc1ccc(Cl)cc1Cl [TRICLOSAN] | 8.65 µM (≈ 2.5 µg/mL) | – | 20.5 µM | 0.39 µM (≈ 0.113 µg/mL) | 1.25 µM (≈ 0.362 µg/mL) | 0.68 µM (≈ 0.197 µg/mL) | < 3.00 | 3.07 |
